FXIIa inh 1536 – human FXIIa protease inhibitors, primary screen, biochemical, 1536-well | purified FXIIa, Boc-QGR-AMC fluorogenic substrate, 2 h | 0.3% of 220,000 active | inhibition, % at 5 µM | Coagulation factor XII (Homo sapiens), P00748; in the data active means inhibition above about 40%
FXIa inh 1536 – human FXIa protease inhibitors, primary screen, biochemical, 1536-well; purified FXIa, Boc-Glu-Ala-Arg-AMC fluorogenic substrate; inhibition, % at 5 µM; 0.14% of 220,000 active;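 active means inhibition of at least 40%; inactive means inhibition below 40%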;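 further: fluorescence of freed AMC excited at 355 nm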
PGE2 EP2 inh – human EP2 receptor antagonists, primary screen, TR-FRET cAMP, C6 glioma cells; inhibition, % at 25 µM; 0.52% of 260,000 active; Prostaglandin E2 receptor EP2 subtype (Homo sapiens), P43116; C6 glioma cells expressing human EP2; cells stimulated with saturating PGE2;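 active means percent inhibition above 40 after rounding to a whole number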;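 further: rat C6 glioma host cells with rolipram phosphodiesterase inhibitor present; the protocol text gives 20 µM as final concentration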
Target sequence (P43116 whole entry, looked up): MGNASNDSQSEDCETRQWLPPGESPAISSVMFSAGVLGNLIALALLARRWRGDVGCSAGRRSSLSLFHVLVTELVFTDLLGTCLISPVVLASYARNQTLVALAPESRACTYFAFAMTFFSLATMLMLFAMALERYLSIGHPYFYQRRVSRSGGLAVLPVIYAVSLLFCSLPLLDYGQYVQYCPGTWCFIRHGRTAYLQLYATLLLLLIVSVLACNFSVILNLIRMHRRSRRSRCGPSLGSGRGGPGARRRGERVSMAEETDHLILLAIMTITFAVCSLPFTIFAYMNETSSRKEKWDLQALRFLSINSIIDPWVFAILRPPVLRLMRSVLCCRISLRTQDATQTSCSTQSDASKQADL
KLK5 inh – human KLK5 protease inhibitors, primary screen, biochemical, 1536-well; AID 873, 2007; inhibition, % at 5 µM; recombinant hK5, fluorogenic AMC substrate cleavage; 0.59% of 210,000 active;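 active means inhibition of 40% or more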
Target sequence (Q9Y337 67-293 limits assumed): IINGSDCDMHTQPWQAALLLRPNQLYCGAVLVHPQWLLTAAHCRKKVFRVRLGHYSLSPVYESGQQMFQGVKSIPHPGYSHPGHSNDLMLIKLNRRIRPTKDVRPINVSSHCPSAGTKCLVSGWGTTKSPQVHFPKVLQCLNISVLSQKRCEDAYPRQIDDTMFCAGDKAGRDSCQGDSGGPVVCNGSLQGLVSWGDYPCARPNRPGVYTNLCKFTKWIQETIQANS
Thrombin inh – human alpha-thrombin inhibitors, primary screen, counter-screen for coagulation protease inhibitor project, biochemical, 1536-well, fluorogenic AMC substrate; Boc-VPR-AMC fluorogenic substrate cleavage; inhibition, % at 5 µM; Prothrombin (Homo sapiens), P00734; 0.26% of 220,000 active;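 active means inhibition at or above 40%; inactive means inhibition below 40%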
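System: Human alpha-thrombin protein | Medium: pH 7.5 Tris (50 mM) with NaCl 150 mM, Tween 20 0.05% | Times: Enzyme reaction carried out at room temperature | Detection: AMC fluorescence, 355/460 nm | Evaluation: Percent inhibition scaled between no-compound controls and no-enzyme blanks | Benchmarks: Enzyme without compound as high, wells lacking enzyme as low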
EP2 modulator – EP2 receptor modulators, cAMP readout, primary screen, cell-based, HTRF cAMP, PGE2 stimulation; AID 940, 2007; induction, % at 25 µM; EP2-expressing cells, cAMP HTRF FRET, PGE2 co-stimulation; 0.83% of 260,000 active; Prostaglandin E2 receptor EP2 subtype (Homo sapiens), P43116;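 active means compounds whose cAMP rise, as percent of the full-agonist control response, exceeds 60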;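 further: rat C6 glioma line stably carrying human EP2 under a CMV promoter; the protocol text gives 20 µM as final concentration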
Of the large screens only hits and unclear results are named; the others gave an inactive call. The list is not random: actives were taken first. Their share in the collection is about 2.1%.

Cc1ccc2nc(-c3ccccc3)c(-c3ccccc3)nc2c1	EP2 modulator 61.1
CC(=O)OCCCNc1cc(Sc2ccc(C)cc2)c2nonc2c1[N+](=O)[O-]	none
Cc1cc2cc(CN(Cc3ccco3)C(=O)C3CCC3)c3nnnn3c2cc1C	none (no result: FXIIa inh 1536, FXIa inh 1536, KLK5 inh, Thrombin inh)
Cn1c(=O)c2c(nc(NCc3ccccc3)n2Cc2ccc(F)cc2)n(C)c1=O	EP2 modulator 64
Nc1ncc2c(n1)-c1cc(Cl)ccc1SC2	none (no result: KLK5 inh)
Nc1nc(N)nc(-c2ccc(Cl)cc2)n1	none
CCn1cc(S(=O)(=O)CC(=O)Nc2ccc(OC)cc2)c2ccccc21	KLK5 inh 41
CC(=O)C1=C(C)OC(N)=C(C#N)C1c1ccc(Cl)c(Cl)c1 (stereo not given)	none (no result: FXIIa inh 1536, FXIa inh 1536, KLK5 inh, Thrombin inh)
COc1ccc(N(CC(=O)NCc2ccc(Cl)cc2)S(=O)(=O)c2ccccc2[N+](=O)[O-])c(OC)c1	FXIa inh 1536 102
CN(C(=O)CSc1nc(-c2ccccc2)cc(C(F)(F)F)n1)C1CCCCC1	none (no result: FXIIa inh 1536, FXIa inh 1536, KLK5 inh, Thrombin inh)
CC(=O)OCCCNc1cc(Sc2nc3ccccc3s2)c2nonc2c1[N+](=O)[O-]	PGE2 EP2 inh 41
CN1CCN(CC(=O)N2c3ccccc3Sc3cc4ccccc4cc32)CC1	PGE2 EP2 inh 44.8 (no result: FXIIa inh 1536, FXIa inh 1536, KLK5 inh, Thrombin inh)
COc1ccc(C(=O)Nc2ccc(N3CCN(c4ccc(OC)cc4)CC3)c(C#N)c2)cc1	FXIa inh 1536 46.8
Cc1nc2ccc(Cl)cc2nc(C)/c1=N\O	none
CCC(CC)C(=O)Nc1nnc(Cc2ccc(OC)c(OC)c2)s1	none (no result: FXIIa inh 1536, FXIa inh 1536, KLK5 inh, Thrombin inh)
Cc1cc(C(=O)CSc2nn3c(=O)c(C(C)(C)C)nnc3s2)c(C)n1-c1ccc(F)cc1	PGE2 EP2 inh 44
COc1ccc(NC(=O)C2CCCCN2S(=O)(=O)c2ccc(F)cc2)c(OC)c1 (stereo not given)	KLK5 inh 41
COc1ccccc1OCC(O)CN1C(=O)NC(C)(C)C1=O (stereo not given)	KLK5 inh 64
Cc1cc(C)c2c(C)nn(-c3ccccc3)c2n1	none
c1ccc(Oc2nc(-c3cccnc3)nc3ccccc23)cc1	EP2 modulator 86.6
O=C1C(=Cc2cccnc2)C(=O)c2ccccc21	PGE2 EP2 inh 42 (no result: FXIIa inh 1536, FXIa inh 1536, KLK5 inh, Thrombin inh)
COc1ccc(NC(=O)C2CC(=O)N(c3cccc(C(F)(F)F)c3)C2)cc1 (stereo not given)	none (no result: FXIIa inh 1536, FXIa inh 1536, KLK5 inh, Thrombin inh)
O=C(CSc1ncccc1-c1nc2ccccc2[nH]1)Nc1nccs1	none (no result: FXIIa inh 1536, FXIa inh 1536, KLK5 inh, Thrombin inh)
Cc1cc(C(=O)OCC(=O)N2CC(=O)Nc3ccccc32)c(C)n1-c1ccccc1	KLK5 inh 60
CC(=O)c1c(N2CCC(C(N)=O)CC2)nc(=S)n(-c2ccccc2)c1C	KLK5 inh 45
O=C(NCc1ccccc1F)C1CCCN(c2ncccn2)C1 (stereo not given)	none (no result: FXIIa inh 1536, FXIa inh 1536, KLK5 inh, Thrombin inh)
O=C(NCC(=O)N1CCN(S(=O)(=O)/C=C/c2ccccc2)CC1)c1ccccc1F	FXIIa inh 1536 56.7 (no result: Thrombin inh)
Cc1cc(C(F)(F)F)n(-c2nc(C(=O)Nc3cccnc3)cs2)n1	none
CCOc1ccc(N(CC(=O)N2CCC(C)CC2)S(=O)(=O)c2ccc(OC)c(OC)c2)cc1	none (no result: FXIIa inh 1536, FXIa inh 1536, KLK5 inh, Thrombin inh)
Cc1nnc2nc(-c3ccccc3)nc(-c3ccccc3)n12	EP2 modulator 82
COc1ccc(-c2ccc(=O)n(CC3CCN(C(=O)C4CCCO4)CC3)n2)cc1 (stereo not given)	none (no result: FXIIa inh 1536, FXIa inh 1536, PGE2 EP2 inh, KLK5 inh, Thrombin inh)
CCc1c(C)sc(NC(=O)c2cccs2)c1C(=O)OC(C)C	none
CCCn1cnc2sc(C(N)=O)c(C)c2c1=O	none
COc1cccc(C2(NC(=O)c3ccc(OC)c(Cn4cccn4)c3)CCCC2)c1	none (no result: FXIIa inh 1536, FXIa inh 1536, PGE2 EP2 inh, KLK5 inh, Thrombin inh)
CCOC(=O)/C(=C\c1cn(C)c2ccccc12)[N+](=O)[O-]	PGE2 EP2 inh 41.5
COc1cc(-c2nc3ccc(C)cn3c2NCC2CCCO2)ccc1O (stereo not given)	none (no result: FXIIa inh 1536, FXIa inh 1536, KLK5 inh, Thrombin inh)
COc1ccc(NC(=O)Cn2nnc(-c3cccnc3)n2)c(OC)c1	none (no result: FXIIa inh 1536, FXIa inh 1536, KLK5 inh, Thrombin inh)
CN(C)C[C@H]1CCC2=C(C1=O)C(c1ccc(Cl)c(Cl)c1)C1=C(CC[C@H](CN(C)C)C1=O)O2	PGE2 EP2 inh 55 (no result: FXIIa inh 1536, FXIa inh 1536, KLK5 inh, Thrombin inh)
COc1cc(C2Nc3c(Cl)cc(Cl)cc3C3C=CCC32)cc(OC)c1OC (stereo not given)	EP2 modulator 62 (no result: FXIIa inh 1536, FXIa inh 1536, KLK5 inh, Thrombin inh)
CC(C)CC(=O)Nc1ccccc1N1CCCC1	KLK5 inh 72
COc1cccc(-c2cc(C(F)(F)F)nc(N3CCOCC3)n2)c1	none
NC(=O)c1ccc[n+]([C@@H]2O[C@H](COP(=O)([O-])OP(=O)(O)OC[C@H]3O[C@@H](n4cnc5c(N)ncnc54)[C@H](OP(=O)(O)O)[C@@H]3O)[C@@H](O)[C@H]2O)c1	EP2 modulator 71 (no result: FXIIa inh 1536, FXIa inh 1536, KLK5 inh, Thrombin inh)
COCCCNC(=O)c1c(NC(=O)c2ccccc2)sc2c1CCCC2	EP2 modulator 65.1 (no result: FXIIa inh 1536, FXIa inh 1536, KLK5 inh, Thrombin inh)
N#Cc1c(N)sc(=S)c2c1CCCC2	PGE2 EP2 inh 64
Cc1ccc(NC(=S)N(CCCN(C)C)Cc2cc3ccc(C)c(C)c3[nH]c2=O)cc1	none (no result: FXIIa inh 1536, FXIa inh 1536, KLK5 inh, Thrombin inh)
O=C(c1cc2sccc2n1Cc1ccccc1)N1CCc2ccccc21	EP2 modulator 64
O=C(Cn1cc2c(n1)CCCC2)NCc1ccccn1	KLK5 inh 44.9
COCCSc1nnc(NC(=O)C2CC(=O)N(c3ccc(OC)cc3)C2)s1 (stereo not given)	none
Cc1nn2c(N3CCOCC3)c3c(nc2c1-c1ccc(F)cc1)CCC3	none (no result: FXIIa inh 1536, FXIa inh 1536, PGE2 EP2 inh, KLK5 inh, Thrombin inh)
O=C(CCl)Nc1ccccc1Sc1ccccc1	EP2 modulator 64
CC1(C)C2CCC1(CS(=O)(=O)N1CCOCC1)C(=O)C2 (stereo not given)	PGE2 EP2 inh 96
O=C1CC(C(=O)Nc2ccc(Cl)cc2)C2(CCCC2)O1 (stereo not given)	none (no result: FXIIa inh 1536, FXIa inh 1536, KLK5 inh, Thrombin inh)
O=C(/C=C/c1ccco1)Nc1ccccc1N1CCCCC1	EP2 modulator 62
CCOc1ccccc1NC(=O)CN1CCC(NC(=O)c2ccco2)CC1	none (no result: FXIIa inh 1536, FXIa inh 1536, KLK5 inh, Thrombin inh)
COCCn1nnnc1C(c1ccccc1F)N1CCC(C(N)=O)CC1 (stereo not given)	none (no result: FXIIa inh 1536, FXIa inh 1536, KLK5 inh, Thrombin inh)
Nc1ccc2c(c1)C(=O)C(=O)c1ccccc1-2	none
COc1ccccc1N(C(=O)c1cncc(Br)c1)c1nc(-c2ccc(C)cc2)cs1	EP2 modulator 64
CCOc1ccc(C(C)NC(=O)c2cc(C(C)(C)C)nn2C)cc1 (stereo not given)	none (no result: FXIIa inh 1536, FXIa inh 1536, KLK5 inh, Thrombin inh)
CN(C(=O)c1cc(-c2ccc(Cl)cc2Cl)on1)C1CCCCC1	none (no result: FXIIa inh 1536, FXIa inh 1536, KLK5 inh, Thrombin inh)

From PubChem
